Data on ten compounds can be found in ChEMBL document CHEMBL1135512 (J Med Chem, 2002).

Series [1] can be described thus: Partition coefficient (logD7.0). Type of series: physicochemical. To be noted: octanol/water, pH 7; read-out: logD.
The nature of series [2]: Partition coefficient (logP). Format: physicochemical. As to conditions: octanol/water; read-out: logP.
A short description of series [3]: Cytotoxicity against Chinese hamster ovary cells. Type of series: cell-based, Cricetulus griseus. The method in brief:
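Cells were then exposed to graded drug concentrations for 48 h at 37 °C, 5% CO2. MTT (1 mg/mL in PBS) was added for 3 h, and formazan was dissolved in DMSO and read at 570/630 nm. IC50 came from nonlinear regression versus drug-free wells.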

Series [4] can be described thus: In vitro hemolytic concentration on uninfected erythrocytes. Type of series: functional, Homo sapiens. The method in brief: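 Washed A+ human erythrocytes were held at 1.5% hematocrit in RPMI 1640 with 10% human serum, 25 mM HEPES and 25 mM NaHCO3. Drug (2 mM to 1 μM final, triplicate) was added for 42 h at 37 °C under 10% O2/6% CO2. Released hemoglobin in supernatant was measured with TMB/H2O2 at 455 nm. HC50 is relative to 5% saponin lysis, by nonlinear regression.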

The test system of series [5] is Plasmodium falciparum. Kind of series: In vitro inhibitory activity against multidrug-resistant Plasmodium falciparum W2 Indochina. Format: functional, organism-based. As to conditions: Plasmodium falciparum. The procedure, abridged: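 Clone W2 (Indochina), sorbitol-synchronized, was grown in RPMI 1640 with 10% human serum, 25 mM HEPES and 25 mM NaHCO3, at final parasitemia 0.5% and hematocrit 1.5%. The drug was present for 48 h at 37 °C under 10% O2/6% CO2/84% N2. Growth was read as 3H-hypoxanthine uptake (1 μCi/well). IC50 came from nonlinear regression of log-dose/response as the geometric mean with 95% CI.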

In series [6] the test system is Plasmodium falciparum. Kind of series: Accumulation coefficient of chloroquine at 1 uM-10 uM of DEEA against Plasmodium falciparum W2. Format: functional. The procedure, abridged: (§1)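 W2 infected erythrocytes were suspended in RPMI 1640 with 25 mM HEPES and 25 mM NaHCO3 (2% parasitemia, 2% hematocrit). They were mixed over silicone oil with buffer holding [3H]CQ (26 Ci/mmol) plus DEEA at 1 or 10 μM. Incubation was 1 h at 37 °C under 10% O2/6% CO2/84% N2, followed by 1 min centrifugation. Ratio = parasite [3H]CQ (infected minus uninfected cells) / same-volume buffer.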

For series [7], the system named is Plasmodium falciparum. Description: Concentration required to reduce chloroquine IC50 by 50%. Format: functional, organism-based. To be noted: Plasmodium falciparum. The method in brief: (§2)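 Synergy isotopic microtest on sorbitol-synchronized W2 (Indochina) and 3D7 in RPMI 1640 with 10% human serum, HEPES/NaHCO3, parasitemia 0.5%, hematocrit 1.5%. CQ was combined with subinhibitory fixed DEEA concentrations, and 3H-hypoxanthine was added for 48 h at 37 °C under 10% O2/6% CO2/84% N2. Reversal IC50 is the DEEA concentration halving CQ IC50, found by nonlinear regression of log-dose/IC50.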

In series [8] the test system is Plasmodium falciparum. Kind of series: Percent reversal against Plasmodium falciparum W2 at 1 uM DEEA. Format: functional.
The nature of series [9]: Dissociation constant (pKa). Type of series: physicochemical.
In series [10] the test system is Plasmodium falciparum. Description: Accumulation coefficient of chloroquine at 1 uM-10 uM of DEEA against Plasmodium falciparum W2; Range is from 50-66. Type of series: functional. The method in brief: as §1
Series [11] has as its system Plasmodium falciparum. Kind of series: Accumulation coefficient of chloroquine at 1 uM-10 uM of DEEA against Plasmodium falciparum W2;Range is from 16-25. Type of series: functional. The procedure, abridged: as §1
In series [12] the test system is Plasmodium falciparum. Kind of series: Accumulation coefficient of chloroquine at 1 uM-10 uM of DEEA against Plasmodium falciparum W2; Range is from 23-30. Type of series: functional.
Series [13] has as its system Plasmodium falciparum. Kind of series: Concentration required to reduce chloroquine IC50 by 50%; Antagonist. Format: functional, organism-based. The method in brief:
as §2

Series [14] has as its system Plasmodium falciparum. Kind of series: Accumulation coefficient of chloroquine at 1 uM-10 uM of DEEA against Plasmodium falciparum W2; Range is from 22-29. Format: functional. The method in brief:
as §1

As usually defined, the logD is the decadic logarithm of the distribution of all forms, ionised or not, between an organic phase and buffer at a given pH. As a reminder, the logP is a log measure of how a compound divides between an organic and an aqueous phase. A word on the HC50: it is the concentration giving 50% haemolysis. Low readings indicate more damage to red cells, high ones less damage to red cells. A word on the IC50: it is the concentration that inhibits the measured activity by half. Broadly, the pKa is the pH at which an ionisable group is half protonated. A lower pKa goes with a stronger acid or weaker base.

As for `O=C(NCc1ccccc1)C1=CC2c3ccccc3C1c1ccccc12`, in series [1], the logD is 4.41. In addition, the logP in series [2] was found to be 4.41. The Cytotoxicity in [3] was more than 2000 µM. Besides, the HC50 in [4] was more than 2000 µM. Also, the half-inhibitory concentration (IC50) amounted to 50 µM with Plasmodium falciparum [5] and 23 µM in the series with Plasmodium falciparum [7]. In the series on Plasmodium falciparum [6], this compound had an Accumulation coefficient of 46. In the series with Plasmodium falciparum [8], the Reversal is given as 0%.

On to `CC1C2c3ccccc3C(c3ccccc32)C1C[N+](C)(C)C.[I-]` (configuration not stated), for which, in [1], the logD was 1.32. Moreover, in series [2], the logP came out at 1.32. In series [3], this compound registered a Cytotoxicity of more than 2000 µM. In series [4], this compound had a concentration for 50% haemolysis (HC50) of more than 2000 µM. Also, the IC50 in the series on Plasmodium falciparum [5] is 16 µM; in the series with Plasmodium falciparum [7] it was 3.5 µM. In the series with Plasmodium falciparum [6], this compound registered an Accumulation coefficient of 192. Moreover, the Reversal in the series with Plasmodium falciparum [8] is reported as 37%.

As to `CNCC1CC2c3ccccc3C1c1ccccc12` (configuration not stated), in series [1], the logD came to 0.63. Besides, in [2], the lipophilicity (logP) amounted to 3.66. In [9], this compound came in with a pKa of 10.2. Further, the Cytotoxicity in series [3] is 515 µM. In [4], this compound yielded an HC50 of 1090 µM. In addition, the IC50 in the series on Plasmodium falciparum [5] amounted to 8 µM; in the series with Plasmodium falciparum [7] it was 0.3 µM. Further, the Accumulation coefficient in the series with Plasmodium falciparum [6] is listed as 210. For the same compound, the Reversal in the series on Plasmodium falciparum [8] is listed as 80%.

Consider `CN(C)CC1C2c3ccccc3C(c3ccccc32)C1COC(=O)N(C)C` (configuration not stated), for which the logD in series [1] was determined as 1. The logP in series [2] was 2.99. The pKa in series [9] came out at 8.99. The Cytotoxicity in series [3] came out at 758 µM. The HC50 in series [4] turned out to be 1563 µM. The 50% inhibitory concentration (IC50) is 21 µM in the series with Plasmodium falciparum [5] and 1.6 µM in the series on Plasmodium falciparum [7]. In the series with Plasmodium falciparum [10], this compound came in with an Accumulation coefficient of 66. The Reversal in the series on Plasmodium falciparum [8] came to 25%.

In the case of `CN(C)C=NC(=O)C1C2c3ccccc3C(c3ccccc32)C1C(=O)N=CN(C)C` (configuration not stated), the logD in series [1] is 1.6. In addition, in series [2], the logP was 1.6. For the same compound, the Cytotoxicity in [3] amounted to 820 µM. In series [4], this compound displayed an HC50 of more than 2000 µM. The values for the half-inhibitory concentration (IC50) with Plasmodium falciparum [5] and in the series with Plasmodium falciparum [7] were 33 µM and 30 µM, respectively. Also, in the series on Plasmodium falciparum [11], the Accumulation coefficient turned out to be 25. The Reversal in the series on Plasmodium falciparum [8] was determined as 0%.

Take `COC(=O)C1C2c3ccccc3C(c3ccccc32)C1C(=O)N(C)C` (configuration not stated): in series [1], the logD turned out to be 2.47. Further, the logP in series [2] was found to be 2.47. Besides, the pKa in [9] was -1.65. Also, the Cytotoxicity in series [3] is more than 2000 µM. Also, in series [4], the HC50 is more than 2000 µM. Moreover, the IC50 was 32 µM in the series on Plasmodium falciparum [5] and “Antagonist” in the series on Plasmodium falciparum [13]. The Accumulation coefficient in the series with Plasmodium falciparum [12] turned out to be 30. The Reversal in the series with Plasmodium falciparum [8] came to 0%.

Turning to `c1ccc2c(c1)C1c3ccccc3C2C2CNCC12` (configuration not stated), the logD in series [1] was 0. Also, the logP in series [2] is 2.98. In addition, in [9], the pKa was 10.2. For the same compound, in [3], the Cytotoxicity came to 1110 µM. Also, the HC50 in [4] was more than 2000 µM. The half-maximal inhibitory concentration (IC50) in the series with Plasmodium falciparum [5] is 10 µM; with Plasmodium falciparum [7], 0.2 µM. Also, the Accumulation coefficient in the series on Plasmodium falciparum [6] is 322. Further, in the series with Plasmodium falciparum [8], the Reversal was 80%.

`CN(C)CC1=CC2c3ccccc3C1c1ccccc12`: the logD in series [1] was determined as 2.61. In addition, the logP in series [2] came out at 3.68. In series [9], this compound returned a pKa of 8.04. In series [3], this compound had a Cytotoxicity of 1427 µM. The same compound came in with an HC50 in series [4] of 1630 µM. For the same compound, the values for the IC50 with Plasmodium falciparum [5] and with Plasmodium falciparum [7] were 4 µM and 0.5 µM, respectively. The Accumulation coefficient in the series with Plasmodium falciparum [6] worked out at 53. In addition, the Reversal in the series on Plasmodium falciparum [8] stood at 65%.

Take `CN(C)C1CC2c3ccccc3C1c1ccccc12` (configuration not stated): the logD in [1] worked out at 2. The lipophilicity (logP) in series [2] came to 3.67. The compound further displayed a pKa in series [9] of 8.67. In [3], this compound had a Cytotoxicity of more than 2000 µM. Besides, the HC50 in series [4] is more than 2000 µM. Besides, the IC50 was 9.3 µM with Plasmodium falciparum [5] and 0.8 µM in the series with Plasmodium falciparum [7]. Besides, in the series with Plasmodium falciparum [6], the Accumulation coefficient is 219. In addition, the Reversal in the series on Plasmodium falciparum [8] was 60%.

In the case of `NC(=O)C1C2c3ccccc3C(c3ccccc32)C1C(N)=O` (configuration not stated), in [1], the logD was 0.86. Besides, the logP in series [2] worked out at 0.86. For the same compound, the pKa in [9] is -0.96. The compound also yielded a Cytotoxicity in series [3] of more than 2000 µM. The compound also returned an HC50 in series [4] of more than 2000 µM. Further, the IC50 with Plasmodium falciparum [5] amounted to 44 µM; in the series on Plasmodium falciparum [7] it was 50 µM. The same compound returned an Accumulation coefficient in the series with Plasmodium falciparum [14] of 29. Also, in the series with Plasmodium falciparum [8], the Reversal came out at 0%.
